The source of these data is ChEMBL document CHEMBL2375304, “Synthesis and anticancer activity of novel 2-pyridyl hexahyrocyclooctathieno[2,3-d]pyrimidine derivatives” (2013).

Common to all, as to assay type: functional
One assay concerns NCI-H226. The experiment in a line: Growth inhibition of human NCI-H226 cells after 48 hrs by Sulforhodamine B assay. The following applies: NCI-H226, 48 h. The gist of the method:
(§1)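 Cells were preincubated 24 h at 37 °C, 5% CO2, and a time-zero plate was TCA-fixed. Five concentrations were made by serial dilution from a DMSO stock (400-fold the top concentration) and incubated 48 h. Adherent cells were fixed with 10% final TCA and suspension cells with 16%. Plates were stained with 0.4% SRB and read at 515 nm. GI50 is the concentration giving 50% reduction in net protein increase versus control.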

Assay [1] can be described thus: Growth inhibition of human NCI-ADR-RES cells after 48 hrs by Sulforhodamine B assay. The gist of the method:
as §1
(In general: In SRB staining, fixed cells bind dye roughly in proportion to their protein.)

The test system of another assay is CAKI-1. The experiment in a line: Growth inhibition of human CAKI-1 cells after 48 hrs by Sulforhodamine B assay. The conditions noted are these: CAKI-1, 48 h. The gist of the method:
(§2)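 Five-concentration SRB assay using 10-fold or ½-log serial dilutions from a DMSO stock. Exposure is 48 h at 37 °C in 5% CO2 after 24 h preincubation. TCA fixation is followed by SRB staining and a reading at 515 nm. Percentage growth is computed from time-zero, control and treated absorbances. GI50 is the concentration where [(Ti−Tz)/(C−Tz)]×100 = 50, read from the plot against log concentration.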

For a further assay, the system named is OVCAR-4. The experiment in a line: Growth inhibition of human OVCAR4 cells after 48 hrs by Sulforhodamine B assay. The conditions noted are these: OVCAR-4, 48 h. Put shortly: as §1
The next assay deals with OVCAR-5. Put plainly: Growth inhibition of human OVCAR5 cells after 48 hrs by Sulforhodamine B assay. The conditions noted are these: OVCAR-5, 48 h. The gist of the method: as §1
For the next assay, the system named is SNB-19. Put plainly: Growth inhibition of human SNB19 cells after 48 hrs by Sulforhodamine B assay. The conditions noted are these: SNB-19, 48 h. The gist of the method: as §1
The next assay deals with NCI-H522. The experiment in a line: Growth inhibition of human NCI-H522 cells after 48 hrs by Sulforhodamine B assay. The conditions noted are these: NCI-H522, 48 h. The gist of the method: as §1
Another assay relates to MDA-MB-468. The experiment in a line: Growth inhibition of human MDA-MB-468 cells after 48 hrs by Sulforhodamine B assay. The following applies: MDA-MB-468, 48 h. The gist of the method:
as §1

Another assay deals with SK-OV-3. Put plainly: Growth inhibition of human SKOV3 cells after 48 hrs by Sulforhodamine B assay. The following applies: SK-OV-3, 48 h. The gist of the method: as §1
Another assay has as its system Malme-3M. The experiment in a line: Growth inhibition of human MALME-3M cells after 48 hrs by Sulforhodamine B assay. Put shortly:
as §2

In a further assay the test system is 786-0. Put plainly: Growth inhibition of human 786-0 cells after 48 hrs by Sulforhodamine B assay. The following applies: 786-0, 48 h. Put shortly: as §2
A further assay has as its system T47D. Put plainly: Growth inhibition of human T47D cells after 48 hrs by Sulforhodamine B assay. The gist of the method: as §1
The subject of a further assay is UO-31. Put plainly: Growth inhibition of human UO31 cells after 48 hrs by Sulforhodamine B assay. The conditions noted are these: UO-31, 48 h. Put shortly: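 Five-concentration stage in the […]-cell-line panel, using 10-fold or ½-log serial dilutions made from a DMSO stock (400-fold). Cells were preincubated 24 h at 37 °C, then drug-exposed 48 h. A time-zero plate was fixed with TCA at dosing, adherent cells were fixed with cold TCA (10% final), and protein was stained with SRB, absorbance 515 nm. GI50 was where [(Ti−Tz)/(C−Tz)]×100 = 50, from the percent growth vs log concentration plot, expressed as log10 GI50.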

For the next assay, the system named is RPMI-8226. Put plainly: Growth inhibition of human RPMI8226 cells after 48 hrs by Sulforhodamine B assay. The conditions noted are these: RPMI-8226, 48 h. Put shortly: as §1
A further assay relates to HCT-116. The experiment in a line: Growth inhibition of human HCT116 cells after 48 hrs by Sulforhodamine B assay. The conditions noted are these: HCT-116, 48 h. Put shortly: as §2
The next assay has as its system SF-295. The experiment in a line: Growth inhibition of human SF295 cells after 48 hrs by Sulforhodamine B assay. The conditions noted are these: SF-295, 48 h. The gist of the method:
as §1

Another assay relates to KM12. Put plainly: Growth inhibition of human KM12 cells after 48 hrs by Sulforhodamine B assay. The conditions noted are these: KM12, 48 h. The gist of the method: as §2

`c1ccc(-c2nc(N3CCOCC3)c3c4c(sc3n2)CCCCCC4)nc1`: the GI50 in the assay with NCI-H226 is 5.01 µM; in assay [1], 0.832 µM; in the assay with CAKI-1, 2.29 µM; in the assay with OVCAR-4 it was 4.9 µM; in the assay on OVCAR-5, 10.2 µM; in the assay with SNB-19, 8.32 µM. The GI50 is 5.89 µM in the assay with NCI-H522; 4.17 µM with MDA-MB-468; 9.33 µM with SK-OV-3; 3.31 µM with Malme-3M; 11.7 µM in the assay with 786-0; 4.47 µM in the assay with T47D. The GI50 is 1.17 µM in the assay on UO-31; 2.14 µM with RPMI-8226; 3.72 µM with HCT-116; 3.39 µM with SF-295; 4.27 µM in the assay with KM12.

The term GI50 denotes the concentration at which growth is held to half of that of the control. The low end stands for greater sensitivity of the cells, the high end for lower sensitivity of the cells.
